Data on five compounds can be found in ChEMBL document CHEMBL1629506, “Design, synthesis and structure-activity relationship study of novel pyrazole-based heterocycles as potential antitumor agents” (Eur J Med Chem, 2010).

SMILES strings stand for the structures.

For one series, the system named is MDA-MB-231. In words: Growth inhibition of human MDA-MB-231cells after 48 hrs by sulforhodamine B assay. The class given is functional. To be noted: MDA-MB-231, 48 h. The method, boiled down:
(§1)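 Cells were plated at 5000–40,000 cells/well, depending on doubling time, and preincubated 24 h at 37 °C in 5% CO2. Time-zero plates were TCA-fixed at drug addition. Compounds were dissolved in DMSO and tested at five concentrations (10-fold or ½-log dilutions) for 48 h. Cells were fixed with cold TCA, stained with 0.4% sulforhodamine B and read at 515 nm. GI50 was taken as the concentration giving 50% growth.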
A general note: The SRB assay estimates cell density from bound dye.

For series [1], the system named is Rattus norvegicus. In words: Antiestrogenic activity in Sprague-Dawley rat assessed as reduction in estradiol induced uterine weight upto 0.06 ug, po after 8 days. Also noted: scale not given: the % may be the effect or the level left. Format: functional. The essentials: (§2)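 Immature ovariectomized female Sprague-Dawley rats (~55 g), groups of 12. Estradiol 0.03–0.05 given s.c. daily for 7 days, with test compound or letrozole reference at various doses up to 0.06 per animal, given orally in 0.5% carboxymethylcellulose. Controls received estradiol alone. Uterine weights were taken on day 8 and group means expressed as % reduction versus estradiol-only controls. Potency was taken relative to letrozole.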

Series [2] is described as follows: Acute toxicity in mouse after 24 hrs. The class given is organism-based. To be noted: in vivo. The method, boiled down:
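Adult mice of both sexes, acclimatized 1 week (12 h light/dark, 21–23 °C), fasted 12 h before dosing. 30 mice in 6 groups of 5 each got a single oral gavage dose, at different dose levels, of a fine-powder aqueous suspension. LD50 was determined, with values as group means of five mice.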

Series [3] can be described thus: Growth inhibition of human Hs 578T cells after 48 hrs by sulforhodamine B assay. Format: functional. The essentials: as §1
The next series relates to OVCAR-3. Nature of the series: Growth inhibition of human OVCAR3 cells after 48 hrs by sulforhodamine B assay. The class given is functional. The settings on record: OVCAR-3, 48 h. The method, boiled down:
as §1

The next series concerns MDA-MB-435. Nature of the series: Growth inhibition of human MDA-MB-435 cells after 48 hrs by sulforhodamine B assay. The class given is functional. The settings on record: MDA-MB-435, 48 h. The essentials:
as §1

A further series relates to NCI/ADR-RES. Nature of the series: Growth inhibition of human NCI/ADR-RES cells after 48 hrs by sulforhodamine B assay. Format: functional. The essentials: as §1
Series [4] relates to Rattus norvegicus. Nature of the series: Antiestrogenic activity in Sprague-Dawley rat assessed as reduction in estradiol induced uterine weight 0.06 ug, po after 8 days relative to letrozole. Format: functional. The method, boiled down: as §2
Another series deals with IGROV-1. Nature of the series: Growth inhibition of human IGROV1 cells after 48 hrs by sulforhodamine B assay. Format: functional. To be noted: IGROV-1, 48 h. The method, boiled down:
as §1

A further series deals with SK-OV-3. Nature of the series: Growth inhibition of human SKOV3 cells after 48 hrs by sulforhodamine B assay. The class given is functional. To be noted: SK-OV-3, 48 h. The essentials:
as §1

A further series concerns OVCAR-8. Nature of the series: Growth inhibition of human OVCAR8 cells after 48 hrs by sulforhodamine B assay. The class given is functional. To be noted: OVCAR-8, 48 h. The essentials: as §1
Another series concerns MDA-N. In words: Growth inhibition of human MDA-N cells after 48 hrs by sulforhodamine B assay. The class given is functional. The essentials:
as §1

The next series relates to BT-549. Nature of the series: Growth inhibition of human BT549 cells after 48 hrs by sulforhodamine B assay. Format: functional. The settings on record: BT-549, 48 h. The method, boiled down:
as §1

A further series has as its system OVCAR-5. Nature of the series: Growth inhibition of human OVCAR5 cells after 48 hrs by sulforhodamine B assay. To be noted: OVCAR-5, 48 h. Format: functional. The method, boiled down:
as §1

Another series deals with OVCAR-4. In words: Growth inhibition of human OVCAR4 cells after 48 hrs by sulforhodamine B assay. The class given is functional. The settings on record: OVCAR-4, 48 h. The method, boiled down:
as §1

In the next series the test system is T47D. Nature of the series: Growth inhibition of human T47D cells after 48 hrs by sulforhodamine B assay. Format: functional. The essentials: as §1
The next series concerns MCF7. In words: Growth inhibition of human MCF7 cells after 48 hrs by sulforhodamine B assay. The class given is functional. To be noted: MCF7, 48 h. The method, boiled down: as §1

As a reminder, the GI50 is the concentration giving 50% growth inhibition. One may read the LD50 as the dose expected to kill half of the subjects tested. As to `N#Cc1c(-c2nnc(-c3nn(-c4ccccc4)c(-c4ccccc4)c3C#N)c3nn(-c4ccccc4)cc23)nn(-c2ccccc2)c1-c1ccccc1`, the GI50 in the series with MDA-MB-231 was 52.4 µM; in [3], 94.4 µM; in the series with OVCAR-3 it was 7.26 µM; in the series on MDA-MB-435 it was above 100 µM; with NCI/ADR-RES it was 24.5 µM; in the series with IGROV-1, 13.3 µM. Further, the 50% growth inhibitory concentration (GI50) with SK-OV-3 is 5.72 µM; in the series with OVCAR-8, 9.82 µM; with MDA-N it was above 100 µM; in the series with BT-549 it was 11.8 µM; with OVCAR-5 it was 9.12 µM; in the series on OVCAR-4, 7.46 µM. Moreover, the values for the concentration for 50% growth inhibition (GI50) in the series with T47D and with MCF7 were 81 µM and 17.8 µM, respectively. In addition, in the series with Rattus norvegicus [1], the Activity is on record as 34.87%. Also, the LD50 at 24 h in series [2] stood at 222 mg/kg. Also, the potency ratio vs letrozole in the series on Rattus norvegicus [4] worked out at 1.61.

As for `Cc1ccc(-n2cc(C(=O)c3nn(-c4ccccc4)c(-c4ccccc4)c3C#N)c(C(=O)Nc3ccccc3)n2)cc1`, the GI50 came out at 6.27 µM in the series with MDA-MB-231; 63.2 µM in series [3]; 7.66 µM in the series with OVCAR-3; 2.23 µM with MDA-MB-435; 2.48 µM in the series on NCI/ADR-RES; 16.6 µM in the series on IGROV-1. Moreover, the GI50 in the series with SK-OV-3 is 9.42 µM; in the series on OVCAR-8 it was 9.52 µM; in the series on MDA-N, 5.49 µM; in the series on BT-549, above 100 µM; in the series on OVCAR-5, 9.72 µM; with OVCAR-4, 7.56 µM. Also, the GI50 in the series with T47D stood at 30.8 µM; in the series with MCF7, 34.4 µM. In addition, the Activity with Rattus norvegicus [1] came to 34.65%. For the same compound, the LD50 at 24 h in series [2] is 122 mg/kg. Further, the potency ratio vs letrozole with Rattus norvegicus [4] is 1.6.

For `CN(C)/C=C/C(=O)c1nn(-c2ccccc2)c(-c2ccccc2)c1C#N`, the GI50 in the series on MDA-MB-231 was 50.4 µM; in series [3], above 100 µM; with OVCAR-3, 98.8 µM; in the series with MDA-MB-435, above 100 µM; with NCI/ADR-RES, 90.6 µM; with IGROV-1, 98 µM. Also, the GI50 was 23.8 µM with SK-OV-3; 75.8 µM in the series on OVCAR-8; 45.4 µM with MDA-N; 31.1 µM with BT-549; above 100 µM with OVCAR-5; 63.8 µM with OVCAR-4. Further, the figures for the GI50 in the series with T47D and in the series on MCF7 were 30.2 µM and 39.8 µM, respectively. Moreover, the Activity in the series on Rattus norvegicus [1] came out at 41.98%. Moreover, the LD50 at 24 h in series [2] was found to be 232 mg/kg. In addition, the potency ratio vs letrozole with Rattus norvegicus [4] was determined as 1.93.

Turning to `N#Cc1c(C(=O)c2cn(-c3ccc(Cl)cc3)nc2C(=O)Nc2ccccc2)nn(-c2ccccc2)c1-c1ccccc1`, the GI50 was above 100 µM in the series with MDA-MB-231; 8.84 µM in [3]; 23.8 µM in the series with OVCAR-3; 2.03 µM with MDA-MB-435; above 100 µM in the series with NCI/ADR-RES; 99.5 µM in the series with IGROV-1. In addition, the GI50 in the series on SK-OV-3 was 9.42 µM; in the series on OVCAR-8, above 100 µM; in the series with MDA-N, above 100 µM; in the series with BT-549, 11.8 µM; in the series on OVCAR-5, above 100 µM; in the series with OVCAR-4, 28.4 µM. The GI50 in the series with T47D is 33 µM; in the series with MCF7, above 100 µM. The Activity in the series on Rattus norvegicus [1] worked out at 34.87%. In series [2], the LD50 at 24 h was determined as 101 mg/kg. Moreover, in the series on Rattus norvegicus [4], the potency ratio vs letrozole turned out to be 1.61.

For the compound `N#Cc1c(-c2nnc(-c3nn(-c4ccccc4)c(-c4ccccc4)c3C#N)c3nn(-c4ccc(Cl)cc4)cc23)nn(-c2ccccc2)c1-c1ccccc1`, the GI50 in the series with MDA-MB-231 was 7.9 µM; in series [3], 9.72 µM; in the series with OVCAR-3, 95.8 µM; in the series on MDA-MB-435, 9.2 µM; in the series with NCI/ADR-RES, 7.46 µM; in the series on IGROV-1 it was 98 µM. The GI50 in the series with SK-OV-3 was 36.8 µM; with OVCAR-8, 61.8 µM; with MDA-N, 2.26 µM; with BT-549 it was 1.02 µM; in the series on OVCAR-5, above 100 µM; in the series with OVCAR-4 it was 43.8 µM. Besides, the GI50 in the series on T47D turned out to be 16 µM; in the series with MCF7 it was 9.42 µM. Moreover, the Activity with Rattus norvegicus [1] worked out at 43.41%. The LD50 at 24 h in series [2] stood at 112 mg/kg. In the series with Rattus norvegicus [4], the potency ratio vs letrozole worked out at 2.
